Data taken from ChEMBL document CHEMBL1817551, “Design of small molecule inhibitors of acetyl-CoA carboxylase 1 and 2 showing reduction of hepatic malonyl-CoA levels in vivo in obese Zucker rats” (Bioorg Med Chem, 2011).
≈ marks a conversion by molar mass, not a printed value.

Legend:
[1] = Lipophilicity, log D of the compound; assay type: physicochemical; conditions: octanol/water
[2] = Apparent permeability from apical to basolateral side of human Caco2 cells at pH 7.4 by LCMS; assay type: ADME, cell-based; conditions: Caco-2, pH 7.4
[3] = target: Acetyl-CoA carboxylase 2 (Homo sapiens, UniProt O00763); assay: Inhibition of human recombinant his-tagged ACC2 expressed in baculovirus/Sf9 cell assessed as inorganic phosphate formation […] measured after 1.5 hrs by Malachite green reagent method
Chain of Acetyl-CoA carboxylase 2 (O00763 whole entry): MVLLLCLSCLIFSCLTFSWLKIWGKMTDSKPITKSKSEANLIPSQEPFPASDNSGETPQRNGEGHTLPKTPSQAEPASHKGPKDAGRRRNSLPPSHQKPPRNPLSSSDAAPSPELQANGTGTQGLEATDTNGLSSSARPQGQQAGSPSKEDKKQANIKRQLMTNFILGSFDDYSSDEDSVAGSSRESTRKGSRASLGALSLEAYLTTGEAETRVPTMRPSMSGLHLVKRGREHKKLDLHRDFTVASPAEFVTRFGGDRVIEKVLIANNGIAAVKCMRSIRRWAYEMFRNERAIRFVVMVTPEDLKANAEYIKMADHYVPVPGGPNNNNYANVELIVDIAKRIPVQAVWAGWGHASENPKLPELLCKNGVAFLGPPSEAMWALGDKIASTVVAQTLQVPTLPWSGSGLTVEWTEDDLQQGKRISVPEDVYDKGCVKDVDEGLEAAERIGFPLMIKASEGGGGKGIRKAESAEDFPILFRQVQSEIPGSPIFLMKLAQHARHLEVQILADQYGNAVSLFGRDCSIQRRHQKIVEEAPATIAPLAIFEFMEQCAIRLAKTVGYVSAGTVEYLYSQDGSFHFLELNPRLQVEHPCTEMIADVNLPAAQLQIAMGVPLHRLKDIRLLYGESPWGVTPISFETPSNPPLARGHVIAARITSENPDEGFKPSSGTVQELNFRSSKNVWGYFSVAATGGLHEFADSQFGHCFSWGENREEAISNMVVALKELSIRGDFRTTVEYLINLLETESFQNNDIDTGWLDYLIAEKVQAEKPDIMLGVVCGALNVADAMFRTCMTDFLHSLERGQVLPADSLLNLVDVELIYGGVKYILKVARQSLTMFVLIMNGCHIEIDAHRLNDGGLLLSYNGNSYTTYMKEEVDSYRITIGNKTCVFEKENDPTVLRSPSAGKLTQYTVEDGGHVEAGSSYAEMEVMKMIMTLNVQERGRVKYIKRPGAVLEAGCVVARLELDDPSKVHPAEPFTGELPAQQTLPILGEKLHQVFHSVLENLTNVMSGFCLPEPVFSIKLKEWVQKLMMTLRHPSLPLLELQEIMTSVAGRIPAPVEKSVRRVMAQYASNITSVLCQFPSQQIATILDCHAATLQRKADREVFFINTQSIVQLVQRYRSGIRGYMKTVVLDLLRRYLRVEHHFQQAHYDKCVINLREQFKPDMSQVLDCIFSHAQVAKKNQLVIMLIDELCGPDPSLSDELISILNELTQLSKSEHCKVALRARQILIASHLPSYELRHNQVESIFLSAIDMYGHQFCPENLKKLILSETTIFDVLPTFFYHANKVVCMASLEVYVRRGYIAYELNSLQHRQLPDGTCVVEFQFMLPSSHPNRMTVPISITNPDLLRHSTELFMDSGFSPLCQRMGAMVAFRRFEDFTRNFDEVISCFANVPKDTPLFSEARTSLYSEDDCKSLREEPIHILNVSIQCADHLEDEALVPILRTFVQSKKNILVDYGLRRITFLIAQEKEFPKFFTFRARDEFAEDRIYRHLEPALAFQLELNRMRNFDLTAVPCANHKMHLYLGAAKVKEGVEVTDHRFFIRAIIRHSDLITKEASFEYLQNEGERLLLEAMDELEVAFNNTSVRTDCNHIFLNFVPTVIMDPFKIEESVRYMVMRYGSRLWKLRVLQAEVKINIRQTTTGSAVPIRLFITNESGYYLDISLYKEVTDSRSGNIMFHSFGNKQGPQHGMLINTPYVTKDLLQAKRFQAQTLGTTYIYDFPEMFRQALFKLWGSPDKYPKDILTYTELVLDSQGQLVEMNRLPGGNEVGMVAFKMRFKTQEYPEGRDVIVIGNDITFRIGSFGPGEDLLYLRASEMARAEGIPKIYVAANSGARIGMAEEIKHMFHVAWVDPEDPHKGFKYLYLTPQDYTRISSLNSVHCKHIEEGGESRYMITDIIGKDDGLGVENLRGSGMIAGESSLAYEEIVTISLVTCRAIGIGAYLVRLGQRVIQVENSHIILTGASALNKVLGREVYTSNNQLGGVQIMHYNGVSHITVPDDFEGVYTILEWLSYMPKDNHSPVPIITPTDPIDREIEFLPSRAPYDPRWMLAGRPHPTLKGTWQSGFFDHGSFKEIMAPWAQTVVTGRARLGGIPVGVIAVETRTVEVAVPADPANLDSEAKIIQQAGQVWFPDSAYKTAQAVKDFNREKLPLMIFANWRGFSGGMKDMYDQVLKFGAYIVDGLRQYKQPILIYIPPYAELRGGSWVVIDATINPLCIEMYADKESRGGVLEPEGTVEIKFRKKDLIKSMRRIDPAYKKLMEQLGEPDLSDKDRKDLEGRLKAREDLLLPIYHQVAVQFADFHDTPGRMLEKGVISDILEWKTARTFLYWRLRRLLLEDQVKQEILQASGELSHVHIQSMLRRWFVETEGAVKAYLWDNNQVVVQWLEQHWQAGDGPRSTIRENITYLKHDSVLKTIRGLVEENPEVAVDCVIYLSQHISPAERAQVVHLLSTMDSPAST

[4] = target: Acetyl-CoA carboxylase 1 (Homo sapiens, UniProt Q13085); assay: Inhibition of human recombinant his-tagged ACC1 expressed in baculovirus/Sf9 cell assessed as inorganic phosphate formation […] measured after 1.5 hrs by Malachite green reagent method
[5] = organism: Homo sapiens; assay: Ratio IC50 for human ACC2 to IC50 for human ACC1
[6] = Clearance in C57BL/6 mouse at 33 umol/kg, iv and po; assay type: ADME, organism-based; conditions: in vivo
[7] = Volume of distribution in C57BL/6 mouse at 33 umol/kg, iv and po; assay type: ADME, organism-based; conditions: in vivo
[8] = Half life in C57BL/6 mouse at 33 umol/kg, po; assay type: ADME, organism-based; conditions: in vivo
[9] = Oral bioavailability in C57BL/6 mouse at 33 umol/kg; assay type: ADME, organism-based; conditions: in vivo
[10] = Solubility of the compound after 16 hrs by LC-UV/MS analysis; assay type: physicochemical
[11] = Fraction unbound in human plasma at 10 uM after 18 hrs by equilibrium dialysis method; assay type: ADME, cell-free
[12] = Intrinsic clearance in human liver microsome at 1 uM after 30 mins by LC-UV/MS analysis; assay type: ADME; conditions: liver microsomes
[13] = Clearance in Sprague-Dawley rat at 3 to 5 umol/kg, iv; assay type: ADME, organism-based; conditions: in vivo
[14] = system: Rattus norvegicus; assay: Ratio of […] to fraction unbound in Sprague-Dawley rat at 3 to 5 umol/kg, iv; assay type: ADME, organism-based; conditions: in vivo
[15] = target: CYP2C19 (Homo sapiens, UniProt P33261); assay: Inhibition of CYP2C19 at 13 uM; assay type: ADME
Chain of CYP2C19 (P33261 whole entry): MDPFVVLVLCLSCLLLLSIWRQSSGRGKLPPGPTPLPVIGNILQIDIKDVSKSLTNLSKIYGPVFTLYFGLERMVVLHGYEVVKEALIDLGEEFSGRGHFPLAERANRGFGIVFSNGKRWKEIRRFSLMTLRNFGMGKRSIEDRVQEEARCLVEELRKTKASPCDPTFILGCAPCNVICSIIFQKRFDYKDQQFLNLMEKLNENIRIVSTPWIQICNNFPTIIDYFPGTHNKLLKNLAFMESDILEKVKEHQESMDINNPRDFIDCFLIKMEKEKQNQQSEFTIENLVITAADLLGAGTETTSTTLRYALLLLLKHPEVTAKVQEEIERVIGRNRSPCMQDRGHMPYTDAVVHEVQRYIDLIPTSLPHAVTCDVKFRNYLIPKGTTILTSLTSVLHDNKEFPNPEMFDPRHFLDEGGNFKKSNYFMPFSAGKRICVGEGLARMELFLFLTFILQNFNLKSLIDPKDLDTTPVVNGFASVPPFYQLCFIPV

[16] = target: CYP2D6 (Homo sapiens, UniProt P10635); assay: Inhibition of CYP2D6 at 13 uM; assay type: ADME
[17] = Clearance in C57BL/6 mouse at 20 umol/kg, iv and 20 umol/kg, po; assay type: ADME, organism-based; conditions: in vivo
[18] = Volume of distribution in C57BL/6 mouse at 20 umol/kg, iv and 20 umol/kg, po; assay type: ADME, organism-based; conditions: in vivo
[19] = Half life in C57BL/6 mouse at 20 umol/kg, po; assay type: ADME, organism-based; conditions: in vivo
[20] = Oral bioavailability in C57BL/6 mouse at 20 umol/kg; assay type: ADME, organism-based; conditions: in vivo
[21] = target: Acetyl-Coenzyme A carboxylase 2 (Rattus norvegicus, UniProt Q1HEC0); assay: Inhibition of ACC2 […] preincubated for 15 mins measured after 1.5 hrs using Malachite green reagent method
[22] = system: Rattus norvegicus; assay: Antiobesity activity in obese Zucker rat assessed as reduction in hepatic malonyl-coA level, iv administered 2 hrs; assay type: functional; parameters: scale not given: the % may be the effect or the level left
Procedure, shortened: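 Obese Zucker rats were anaesthetized with Inactin (180 mg/kg ip), tracheotomized and fitted with carotid and jugular catheters. After 1.5 h post-surgery stabilization at 37.5 °C, compound or vehicle was infused iv; lean vehicle controls were included. Hepatic malonyl-CoA was measured by ion-pair HPLC–negative ESI MS/MS against a ¹³C₃ internal standard and related to plasma free exposure (fu×Cp/rat ACC2 IC50).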

[23] = target: T1, CYP1A2 (Homo sapiens, UniProt P05177); assay: Inhibition of CYP1A2 at 13 uM; assay type: ADME
T1 sequence (P05177 whole entry): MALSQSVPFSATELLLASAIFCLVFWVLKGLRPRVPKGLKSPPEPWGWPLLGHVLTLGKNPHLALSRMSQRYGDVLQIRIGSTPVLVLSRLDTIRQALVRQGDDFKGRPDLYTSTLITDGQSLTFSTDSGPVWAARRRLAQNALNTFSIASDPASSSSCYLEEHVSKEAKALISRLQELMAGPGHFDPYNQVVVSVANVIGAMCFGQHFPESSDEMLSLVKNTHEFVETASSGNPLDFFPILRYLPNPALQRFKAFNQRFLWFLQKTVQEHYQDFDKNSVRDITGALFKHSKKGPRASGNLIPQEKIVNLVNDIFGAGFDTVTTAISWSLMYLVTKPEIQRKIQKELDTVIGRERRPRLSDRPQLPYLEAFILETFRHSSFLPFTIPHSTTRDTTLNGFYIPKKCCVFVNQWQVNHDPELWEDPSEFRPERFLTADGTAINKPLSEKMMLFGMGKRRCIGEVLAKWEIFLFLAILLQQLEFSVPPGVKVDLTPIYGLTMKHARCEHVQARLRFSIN

[24] = target: CYP2C9 (Homo sapiens, UniProt P11712); assay: Inhibition of CYP2C9 at 13 uM; assay type: ADME
Chain of CYP2C9 (P11712 whole entry): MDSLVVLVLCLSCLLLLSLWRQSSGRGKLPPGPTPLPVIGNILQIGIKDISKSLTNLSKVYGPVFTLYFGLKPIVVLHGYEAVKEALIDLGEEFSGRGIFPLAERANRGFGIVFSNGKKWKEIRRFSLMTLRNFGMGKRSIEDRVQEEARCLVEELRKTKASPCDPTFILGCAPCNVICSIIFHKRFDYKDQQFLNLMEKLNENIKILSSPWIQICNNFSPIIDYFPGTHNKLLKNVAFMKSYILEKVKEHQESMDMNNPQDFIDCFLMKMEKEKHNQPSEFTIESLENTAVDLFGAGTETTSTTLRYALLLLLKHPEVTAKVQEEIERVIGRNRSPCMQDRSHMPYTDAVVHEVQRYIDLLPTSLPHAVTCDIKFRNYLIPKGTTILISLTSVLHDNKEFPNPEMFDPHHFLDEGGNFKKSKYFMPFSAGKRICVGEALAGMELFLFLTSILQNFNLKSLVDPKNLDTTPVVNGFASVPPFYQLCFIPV

[25] = target: CYP3A4 (Homo sapiens, UniProt P08684); assay: Inhibition of CYP3A4 at 13 uM; assay type: ADME
Chain of CYP3A4 (P08684 whole entry): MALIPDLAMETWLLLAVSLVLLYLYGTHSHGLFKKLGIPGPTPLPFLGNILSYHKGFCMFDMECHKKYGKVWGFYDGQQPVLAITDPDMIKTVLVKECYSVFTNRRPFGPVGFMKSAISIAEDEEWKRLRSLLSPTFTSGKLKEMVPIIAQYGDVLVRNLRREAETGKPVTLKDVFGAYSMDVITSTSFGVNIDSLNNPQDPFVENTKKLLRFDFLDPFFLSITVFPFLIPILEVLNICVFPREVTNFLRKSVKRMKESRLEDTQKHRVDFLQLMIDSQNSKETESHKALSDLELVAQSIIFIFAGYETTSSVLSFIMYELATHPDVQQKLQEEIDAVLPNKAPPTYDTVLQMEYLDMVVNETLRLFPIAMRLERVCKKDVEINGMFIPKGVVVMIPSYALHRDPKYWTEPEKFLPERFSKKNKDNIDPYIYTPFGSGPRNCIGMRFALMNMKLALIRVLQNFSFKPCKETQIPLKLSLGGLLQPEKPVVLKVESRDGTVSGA

[26] = target: Voltage-gated inwardly rectifying potassium channel KCNH2 (Homo sapiens, UniProt Q12809)
Chain of Voltage-gated inwardly rectifying potassium channel KCNH2 (Q12809 whole entry): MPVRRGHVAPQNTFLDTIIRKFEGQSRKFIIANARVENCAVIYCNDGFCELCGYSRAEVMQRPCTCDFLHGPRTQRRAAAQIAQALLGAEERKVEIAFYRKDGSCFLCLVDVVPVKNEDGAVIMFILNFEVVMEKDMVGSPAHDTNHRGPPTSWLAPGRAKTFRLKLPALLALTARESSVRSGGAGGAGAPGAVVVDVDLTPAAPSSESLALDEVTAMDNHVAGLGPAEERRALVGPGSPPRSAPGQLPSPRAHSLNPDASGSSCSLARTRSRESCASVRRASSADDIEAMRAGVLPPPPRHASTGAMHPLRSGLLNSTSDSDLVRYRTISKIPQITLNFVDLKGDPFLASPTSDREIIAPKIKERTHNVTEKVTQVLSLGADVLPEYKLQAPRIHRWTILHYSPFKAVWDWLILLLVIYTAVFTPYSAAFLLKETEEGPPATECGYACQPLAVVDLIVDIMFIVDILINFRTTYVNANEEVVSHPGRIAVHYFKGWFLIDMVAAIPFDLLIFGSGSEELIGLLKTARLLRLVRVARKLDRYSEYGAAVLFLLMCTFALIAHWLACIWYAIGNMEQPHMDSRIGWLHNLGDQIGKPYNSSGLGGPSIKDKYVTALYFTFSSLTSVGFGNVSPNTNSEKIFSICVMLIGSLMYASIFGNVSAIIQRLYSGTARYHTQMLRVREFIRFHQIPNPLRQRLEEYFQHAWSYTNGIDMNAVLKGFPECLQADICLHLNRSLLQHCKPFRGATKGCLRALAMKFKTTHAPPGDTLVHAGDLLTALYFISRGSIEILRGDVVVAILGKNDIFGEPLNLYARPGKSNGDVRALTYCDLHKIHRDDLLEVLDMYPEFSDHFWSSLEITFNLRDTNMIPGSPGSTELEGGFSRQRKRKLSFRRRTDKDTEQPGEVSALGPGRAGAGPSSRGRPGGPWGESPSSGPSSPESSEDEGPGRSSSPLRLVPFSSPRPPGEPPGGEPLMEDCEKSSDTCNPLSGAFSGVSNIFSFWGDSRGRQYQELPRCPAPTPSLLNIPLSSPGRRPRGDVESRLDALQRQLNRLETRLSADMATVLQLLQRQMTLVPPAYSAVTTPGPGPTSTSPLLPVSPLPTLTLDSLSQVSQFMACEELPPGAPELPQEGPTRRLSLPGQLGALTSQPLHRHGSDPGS

[27] = target: Acetyl-CoA carboxylase 1 (Rattus norvegicus, UniProt P11497); assay: Inhibition of rat ACC1 assessed as inorganic phosphate generation preincubated for 5 mins measured after 1.5 hrs using Malachite green reagent method
[28] = Fraction unbound in rat plasma at 10 uM after 18 hrs by equilibrium dialysis method; assay type: ADME, cell-free

CC(C)(C)OC(=O)NC[C@H]1CC[C@H](CNC(=O)c2cc(N3CCC(CCN)CC3)nc3ccccc23)CC1
logD [1]: 3.2
Papp A→B [2]: 0.5 ×10⁻⁶ cm/s
IC50 [3]: 89 nM
IC50 [4]: 780 nM

CC(C)(C)OC(=O)NC[C@H]1CC[C@H](CNC(=O)c2cc(Cl)nc3ccccc23)CC1
logD [1]: 4.9

CC(C)(C)OC(=O)NC[C@H]1CC[C@H](CNC(=O)c2cc(N3CCC(CCO)CC3)nc3ccccc23)CC1
logD [1]: 4.5
IC50 [3]: 230 nM
IC50 [4]: 2300 nM
Ratio IC50 [5]: 10

CN(C)CCC1CCN(c2cc(C(=O)NC[C@H]3CC[C@H](CNC(=O)OCC(C)(C)C)CC3)c3ccccc3n2)CC1
logD [1]: 4
IC50 [3]: 130 nM
IC50 [4]: 1000 nM
clearance [6]: 52 mL/min/kg
Vd [7]: 9.6 L/kg
half-life [8]: 2.9 h
bioavailability [9]: 115%

CN(C)CCOC1CN(c2cc(C(=O)NC[C@H]3CC[C@H](CNC(=O)OC(C)(C)C)CC3)c3ccccc3n2)C1
logD [1]: 3

CC(C)(C)OC(=O)NC[C@H]1CC[C@H](CNC(=O)c2cc(-c3ccc(C(=O)O)cc3)nc3ccccc23)CC1
logD [1]: 2.5
IC50 [3]: 750 nM
IC50 [4]: 2900 nM

CN(C)CCC1CCN(c2cc(C(=O)NC[C@H]3CC[C@H](CNC(=O)OC(C)(C)C)CC3)c3ccccc3n2)CC1
logD [1]: 3.6
solubility at 16 h [10]: 79 µM (≈ 43.6 µg/mL)
fraction unbound at 18 h, 10 µM [11]: 0.034
microsomal CLint at 1 µM [12]: 14 µL/min/mg
clearance [13]: 32 mL/min/kg
Ratio [14]: 800
inhibition at 13 µM [15]: < 50%
inhibition at 13 µM [16]: < 50%
IC50 [3]: 110 nM
IC50 [4]: 1200 nM
clearance [17]: 46 mL/min/kg
Vd [18]: 6.7 L/kg
half-life [19]: 4.5 h
bioavailability [20]: 131%
IC50 [21]: 190 nM
Activity [22]: 50%
inhibition at 13 µM [23]: < 50%
inhibition at 13 µM [24]: < 50%
inhibition at 13 µM [25]: < 50%
Ratio IC50 [5]: 10
IC50 [26]: > 33000 nM
IC50 [27]: 460 nM

CC(C)(C)OC(=O)NC[C@H]1CC[C@H](CNC(=O)c2cc(-c3ccccc3)nc3ccccc23)CC1
logD [1]: 5.9
solubility at 16 h [10]: < 1 µM
fraction unbound at 18 h, 10 µM [11]: 0.001
microsomal CLint at 1 µM [12]: 124 µL/min/mg
clearance [13]: 60 mL/min/kg
fraction unbound at 18 h, 10 µM [28]: 0.005
Ratio [14]: 12000
IC50 [3]: 210 nM

CC(C)(C)OC(=O)NC[C@H]1CC[C@H](CNC(=O)c2cc(N3CCC(CN)CC3)nc3ccccc23)CC1
logD [1]: 3.2
IC50 [3]: 690 nM
IC50 [4]: 4300 nM

CN(C)CCC1CCN(c2cc(C(=O)NC[C@H]3CC[C@H](COC(=O)NC(C)(C)C)CC3)c3ccccc3n2)CC1
logD [1]: 3.6
IC50 [3]: 1700 nM
IC50 [4]: 9900 nM

O=C(c1c2ccccc2cc2ccccc12)N1CCC(N2CCC[C@@H](C(=O)N3CCOCC3)C2)CC1
Activity [22]: 50%

CC(C)(C)OC(=O)NC[C@H]1CC[C@H](CNC(=O)c2cc(-c3ccc(CN)cc3)nc3ccccc23)CC1
logD [1]: 3.2
IC50 [4]: 1700 nM

CC(C)(C)OC(=O)NC[C@H]1CC[C@H](CNS(=O)(=O)c2ccc3ccccc3c2)CC1
IC50 [3]: 2500 nM

Cc1noc(C)c1-c1cc(C(=O)NC[C@H]2CC[C@H](CNC(=O)OC(C)(C)C)CC2)c2ccccc2n1
logD [1]: 5
